What was measured:
Format in all cases: functional
L1210 [1] = test: Survival of L-1210 leukemia cells upon exposure to the compound for 1 hr at a concentration of 10ug/mL, measured in colony forming units.; settings: Mus musculus, L1210, 1 h; read-out: Survival
L1210 [2] = test: Survival of L-1210 leukemia cells upon exposure to the compound for 1 hr at a concentration of 100ug/mL, measured in colony forming units.; settings: Mus musculus, L1210, 1 h; read-out: Survival
Nucleic Acid [3] = test: Ability to […] breaks induced by ionozing radiation on exposure for 1 hr at a concentration of 250 ug/mL
Method in brief: (§1)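 Murine L-1210 cells were prelabelled with [2-14C]thymidine (2.0 μCi) for 4 doublings (48 h), then chased 24 h in unlabelled medium. They were exposed 1 h at 37 °C, washed twice at 4 °C, and 10^6 cells were lysed on PVC filters (SDS/glycine/EDTA, pH 10.0). Lysates were digested 1 h with proteinase K (0.5 mg/mL), then alkaline-eluted (pH 12.1) for 15 h. First-order elution rates were converted to rad equivalents against ionizing-radiation standards. Values are the mean of three determinations, or duplicates where marked.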

L1210 [4] = test: Survival of L-1210 leukemia cells upon exposure to the compound for 1 hr at a concentration of 50ug/mL, measured in colony forming units.; settings: Mus musculus, L1210, 1 h; read-out: Survival
L1210 [5] = test: Survival of L-1210 leukemia cells upon exposure to the compound for 1 hr at a concentration of 250ug/mL, measured in colony forming units.; settings: Mus musculus, L1210, 1 h; read-out: Survival
Nucleic Acid [6] = test: Ability to […] breaks induced by ionozing radiation on exposure for 1 hr at a concentration of 100 ug/mL; method in brief: as §1
Nucleic Acid [7] = test: Ability to […] breaks induced by ionozing radiation on exposure for 1 hr at a concentration of 500 ug/mL; method in brief: as §1
L1210 [8] = test: Survival of L-1210 leukemia cells upon exposure to the compound for 1 hr at a concentration of 500ug/mL, measured in colony forming units.; settings: Mus musculus, L1210, 1 h; read-out: Survival
Nucleic Acid [9] = test: Ability to […] breaks induced by ionozing radiation on exposure for 1 hr at a concentration of 10 ug/mL; method in brief: as §1
Nucleic Acid [10] = test: Ability to […] breaks induced by ionozing radiation on exposure for 1 hr at a concentration of 50 ug/mL; method in brief: as §1
L1210 [11] = test: Survival of L-1210 leukemia cells upon exposure to the compound for 1 hr at a concentration of 1ug/mL, measured in colony forming units.; settings: Mus musculus, L1210, 1 h; read-out: Survival
[12] = tested as the 18O-labelled form

| SMILES | viability at 10 µg/mL (L1210 [1]) [%] | viability at 100 µg/mL (L1210 [2]) [%] | DNA single strand breaks (Nucleic Acid [3]) [rad equiv] | viability at 50 µg/mL (L1210 [4]) [%] | viability at 250 µg/mL (L1210 [5]) [%] | DNA single strand breaks (Nucleic Acid [6]) [rad equiv] | DNA single strand breaks (Nucleic Acid [7]) [rad equiv] | viability at 500 µg/mL (L1210 [8]) [%] | DNA single strand breaks (Nucleic Acid [9]) [rad equiv] | DNA single strand breaks (Nucleic Acid [10]) [rad equiv] | viability at 1 µg/mL (L1210 [11]) [%] | DNA single strand breaks (Nucleic Acid [6]; [12]) [rad equiv] | DNA single strand breaks (Nucleic Acid [7]; [12]) [rad equiv] | DNA single strand breaks (Nucleic Acid [9]; [12]) [rad equiv] | DNA single strand breaks (Nucleic Acid [10]; [12]) [rad equiv] |
| --- | --- | --- | --- | --- | --- | --- | --- | --- | --- | --- | --- | --- | --- | --- | --- |
| CC1=C(N)C(=O)c2c(COC(N)=O)c3n(c2C1=O)CC(N)C3 (stereo not given) | 100 | 8 | 470 | 43 | 0.9 | 320 | 535 | 0 | 0 | 110 | – | – | – | – | – |
| CC1=C(N)C(=O)c2c(COC(N)=O)c3n(c2C1=O)CC(N)C3[18OH] (stereo not given) | 81 | 0 | – | 2 | – | – | – | 0 | – | – | 100 | – | – | – | – |
| CC1=C(N)C(=O)c2c(COC(N)=O)c3n(c2C1=O)CC(N)C3O (stereo not given) | – | – | – | – | – | – | – | – | – | – | – | 50 | 395 | 0 | 0 |
| COS(C)(=O)=O [METHANESULFONIC ACID METHYL ESTER] | 100 | 0.2 | – | 32 | – | 2150 | – | – | 583 | 935 | – | – | – | – | – |

From ChEMBL document CHEMBL1124943, “Alkylation of DNA by C-10 of 2,7-diaminomitosene” (1990)
